{"source": "ChEMBL document CHEMBL1131343", "about": "“Nonpeptide cyclic cyanoguanidines as HIV-1 protease inhibitors: synthesis, structure-activity relationships, and X-ray crystal structure studies” (J Med Chem, 1998)", "key": {"[1]": {"test_system": "Human immunodeficiency virus 1", "assay": "The antiviral potency (IC90) was assessed by measuring their effect on the accumulation of viral RNA transcripts on HIV-1 RF infected MT-2 cells", "assay_type": "functional", "conditions": "Human immunodeficiency virus 1, MT2", "method_in_brief": "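HIV-1 RF infection of MT-2 cells; the read-out is viral RNA transcript accumulation measured 3 days after infection. IC90 is taken from this read-out.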"}, "[2]": {"biological_target": "Human immunodeficiency virus type 1 protease (Human immunodeficiency virus 1, UniProt Q72874)", "assay": "Binding affinity for HIV-1 protease enzyme was measured by using fluorescent peptide substrate"}}, "data": [{"smiles": "O=C1N(Cc2ccc3ccccc3c2)[C@H](Cc2ccccc2)[C@H](O)[C@@H](O)[C@@H](Cc2ccccc2)N1Cc1ccc2ccccc2c1", "values": [{"measurement": "IC90", "setting": "[1]", "value": 3.9, "unit": "µM"}, {"measurement": "Ki", "setting": "[2]", "value": 0.00031, "unit": "µM"}]}, {"smiles": "N#Cc1ccc(CN2C(=O)N(Cc3ccc(C#N)cc3)[C@H](Cc3ccccc3)[C@H](O)[C@@H](O)[C@H]2Cc2ccccc2)cc1", "values": [{"measurement": "IC90", "setting": "[1]", "value": 5.8, "unit": "µM"}, {"measurement": "Ki", "setting": "[2]", "value": 0.052, "unit": "µM"}]}, {"smiles": "N#CN=C1N(Cc2cccc(N)c2)[C@H](Cc2ccccc2)[C@H](O)[C@@H](O)[C@@H](Cc2ccccc2)N1Cc1cccc(N)c1", "values": [{"measurement": "IC90", "setting": "[1]", "value": 0.5, "unit": "µM"}, {"measurement": "Ki", "setting": "[2]", "value": 0.0074, "unit": "µM"}]}, {"smiles": "N#CN=C1N(Cc2cccc(O)c2)[C@H](Cc2ccccc2)[C@H](O)[C@@H](O)[C@@H](Cc2ccccc2)N1Cc1cccc(O)c1", "values": [{"measurement": "IC90", "setting": "[1]", "value": 0.13, "unit": "µM"}, {"measurement": "Ki", "setting": "[2]", "value": 0.00072, "unit": "µM"}]}, {"smiles": "O=C1N[C@H](Cc2ccccc2)[C@H](O)[C@@H](O)[C@@H](Cc2ccccc2)N1", "values": [{"measurement": "Ki", "setting": "[2]", "value": 0.267, "unit": "µM"}]}, {"smiles": "N#CN=C1N(Cc2ccc(CO)cc2)[C@H](Cc2ccccc2)[C@H](O)[C@@H](O)[C@@H](Cc2ccccc2)N1Cc1ccc(CO)cc1", "values": [{"measurement": "IC90", "setting": "[1]", "value": 3.2, "unit": "µM"}, {"measurement": "Ki", "setting": "[2]", "value": 0.011, "unit": "µM"}]}, {"smiles": "N#CN=C1N(CC2CC2)[C@H](Cc2ccccc2)[C@H](O)[C@@H](O)[C@@H](Cc2ccccc2)N1CC1CC1", "values": [{"measurement": "IC90", "setting": "[1]", "value": 5, "unit": "µM"}, {"measurement": "Ki", "setting": "[2]", "value": 0.022, "unit": "µM"}]}, {"smiles": "O=C1N(CC2CCCCC2)[C@H](Cc2ccccc2)[C@H](O)[C@@H](O)[C@@H](Cc2ccccc2)N1CC1CCCCC1", "values": [{"measurement": "IC90", "setting": "[1]", "value": 96, "unit": "µM"}]}, {"smiles": "CCCN1C(=NC#N)N(CCC)[C@H](Cc2ccccc2)[C@H](O)[C@@H](O)[C@H]1Cc1ccccc1", "values": [{"measurement": "IC90", "setting": "[1]", "value": 7.4, "unit": "µM"}, {"measurement": "Ki", "setting": "[2]", "value": 0.014, "unit": "µM"}]}, {"smiles": "Nc1cccc(CN2C(=O)N(Cc3cccc(N)c3)[C@H](Cc3ccccc3)[C@H](O)[C@@H](O)[C@H]2Cc2ccccc2)c1", "note": "[MOZENAVIR]", "values": [{"measurement": "IC90", "setting": "[1]", "value": 0.13, "unit": "µM"}, {"measurement": "Ki", "setting": "[2]", "value": 0.00028, "unit": "µM"}]}, {"smiles": "N#CN=C1N(CC2CCCC2)[C@H](Cc2ccccc2)[C@H](O)[C@@H](O)[C@@H](Cc2ccccc2)N1CC1CCCC1", "values": [{"measurement": "IC90", "setting": "[1]", "value": 0.35, "unit": "µM"}, {"measurement": "Ki", "setting": "[2]", "value": 0.0015, "unit": "µM"}]}, {"smiles": "CC(C)CCN1C(=NC#N)N(CCC(C)C)[C@H](Cc2ccccc2)[C@H](O)[C@@H](O)[C@H]1Cc1ccccc1", "values": [{"measurement": "IC90", "setting": "[1]", "value": 1.1, "unit": "µM"}, {"measurement": "Ki", "setting": "[2]", "value": 0.0038, "unit": "µM"}]}, {"smiles": "Nc1ccc(CN2C(=O)N(Cc3ccc(N)cc3)[C@H](Cc3ccccc3)[C@H](O)[C@@H](O)[C@H]2Cc2ccccc2)cc1", "values": [{"measurement": "IC90", "setting": "[1]", "value": 0.11, "unit": "µM"}, {"measurement": "Ki", "setting": "[2]", "value": 0.0011, "unit": "µM"}]}, {"smiles": "CC(C)=CCN1C(=NC#N)N(CC=C(C)C)[C@H](Cc2ccccc2)[C@H](O)[C@@H](O)[C@H]1Cc1ccccc1", "values": [{"measurement": "IC90", "setting": "[1]", "value": 4.7, "unit": "µM"}, {"measurement": "Ki", "setting": "[2]", "value": 0.03, "unit": "µM"}]}, {"smiles": "N#CN=C1N(CC2CCCCC2)[C@H](Cc2ccccc2)[C@H](O)[C@@H](O)[C@@H](Cc2ccccc2)N1CC1CCCCC1", "values": [{"measurement": "IC90", "setting": "[1]", "value": 1.1, "unit": "µM"}, {"measurement": "Ki", "setting": "[2]", "value": 0.0057, "unit": "µM"}]}, {"smiles": "N#CN=C1N(Cc2ccc(C#N)cc2)[C@H](Cc2ccccc2)[C@H](O)[C@@H](O)[C@@H](Cc2ccccc2)N1Cc1ccc(C#N)cc1", "values": [{"measurement": "IC90", "setting": "[1]", "value": 7.7, "unit": "µM"}, {"measurement": "Ki", "setting": "[2]", "value": 0.128, "unit": "µM"}]}, {"smiles": "O=C1N(Cc2cccc(OCc3ccccc3)c2)[C@H](Cc2ccccc2)[C@H](O)[C@@H](O)[C@@H](Cc2ccccc2)N1Cc1cccc(OCc2ccccc2)c1", "values": [{"measurement": "IC90", "setting": "[1]", "value": "> 70", "unit": "µM"}, {"measurement": "Ki", "setting": "[2]", "value": 0.34, "unit": "µM"}]}, {"smiles": "N#CN=C1N(Cc2ccc([N+](=O)[O-])cc2)[C@H](Cc2ccccc2)[C@H](O)[C@@H](O)[C@@H](Cc2ccccc2)N1Cc1ccc([N+](=O)[O-])cc1", "values": [{"measurement": "IC90", "setting": "[1]", "value": 19.3, "unit": "µM"}, {"measurement": "Ki", "setting": "[2]", "value": 0.067, "unit": "µM"}]}, {"smiles": "O=C1N(Cc2ccc(OCc3ccccc3)cc2)[C@H](Cc2ccccc2)[C@H](O)[C@@H](O)[C@@H](Cc2ccccc2)N1Cc1ccc(OCc2ccccc2)cc1", "values": [{"measurement": "IC90", "setting": "[1]", "value": "> 70", "unit": "µM"}, {"measurement": "Ki", "setting": "[2]", "value": 0.542, "unit": "µM"}]}, {"smiles": "N#CN=C1N(Cc2cccc(CO)c2)[C@H](Cc2ccccc2)[C@H](O)[C@@H](O)[C@@H](Cc2ccccc2)N1Cc1cccc(CO)c1", "values": [{"measurement": "IC90", "setting": "[1]", "value": 0.59, "unit": "µM"}, {"measurement": "Ki", "setting": "[2]", "value": 0.0017, "unit": "µM"}]}, {"smiles": "O=C1N(Cc2ccc([N+](=O)[O-])cc2)[C@H](Cc2ccccc2)[C@H](O)[C@@H](O)[C@@H](Cc2ccccc2)N1Cc1ccc([N+](=O)[O-])cc1", "values": [{"measurement": "IC90", "setting": "[1]", "value": 8.4, "unit": "µM"}, {"measurement": "Ki", "setting": "[2]", "value": 0.032, "unit": "µM"}]}, {"smiles": "N#CN=C1N(Cc2ccccc2)[C@H](Cc2ccccc2)[C@H](O)[C@@H](O)[C@@H](Cc2ccccc2)N1Cc1ccccc1", "values": [{"measurement": "IC90", "setting": "[1]", "value": 3.8, "unit": "µM"}, {"measurement": "Ki", "setting": "[2]", "value": 0.02, "unit": "µM"}]}, {"smiles": "O=C1N(Cc2ccc(O)cc2)[C@H](Cc2ccccc2)[C@H](O)[C@@H](O)[C@@H](Cc2ccccc2)N1Cc1ccc(O)cc1", "values": [{"measurement": "IC90", "setting": "[1]", "value": 0.032, "unit": "µM"}]}, {"smiles": "CCCCN1C(=NC#N)N(CCCC)[C@H](Cc2ccccc2)[C@H](O)[C@@H](O)[C@H]1Cc1ccccc1", "values": [{"measurement": "IC90", "setting": "[1]", "value": 2.6, "unit": "µM"}, {"measurement": "Ki", "setting": "[2]", "value": 0.0027, "unit": "µM"}]}, {"smiles": "N#CN=C1N(Cc2cccc([N+](=O)[O-])c2)[C@H](Cc2ccccc2)[C@H](O)[C@@H](O)[C@@H](Cc2ccccc2)N1Cc1cccc([N+](=O)[O-])c1", "values": [{"measurement": "IC90", "setting": "[1]", "value": 17.7, "unit": "µM"}, {"measurement": "Ki", "setting": "[2]", "value": 0.089, "unit": "µM"}]}, {"smiles": "N#CN=C1N(Cc2cccc(OCc3ccccc3)c2)[C@H](Cc2ccccc2)[C@H](O)[C@@H](O)[C@@H](Cc2ccccc2)N1Cc1cccc(OCc2ccccc2)c1", "values": [{"measurement": "IC90", "setting": "[1]", "value": "> 67.3", "unit": "µM"}, {"measurement": "Ki", "setting": "[2]", "value": 1.37, "unit": "µM"}]}, {"smiles": "N#Cc1cccc(CN2C(=O)N(Cc3cccc(C#N)c3)[C@H](Cc3ccccc3)[C@H](O)[C@@H](O)[C@H]2Cc2ccccc2)c1", "values": [{"measurement": "IC90", "setting": "[1]", "value": 2.2, "unit": "µM"}]}, {"smiles": "CC(C)CCN1C(=O)N(CCC(C)C)[C@H](Cc2ccccc2)[C@H](O)[C@@H](O)[C@H]1Cc1ccccc1", "values": [{"measurement": "IC90", "setting": "[1]", "value": 4.3, "unit": "µM"}]}, {"smiles": "CC(C)=CCN1C(=O)N(CC=C(C)C)[C@H](Cc2ccccc2)[C@H](O)[C@@H](O)[C@H]1Cc1ccccc1", "values": [{"measurement": "IC90", "setting": "[1]", "value": 0.86, "unit": "µM"}, {"measurement": "Ki", "setting": "[2]", "value": 0.0016, "unit": "µM"}]}, {"smiles": "O=C1N(Cc2ccc(CO)cc2)[C@H](Cc2ccccc2)[C@H](O)[C@@H](O)[C@@H](Cc2ccccc2)N1Cc1ccc(CO)cc1", "note": "[DMP-323]", "values": [{"measurement": "IC90", "setting": "[1]", "value": 0.057, "unit": "µM"}]}, {"smiles": "NC(=O)NC1=N[C@H](Cc2ccccc2)[C@H](O)[C@@H](O)[C@@H](Cc2ccccc2)N1", "values": [{"measurement": "IC90", "setting": "[1]", "value": "> 142", "unit": "µM"}, {"measurement": "Ki", "setting": "[2]", "value": "> 12.5", "unit": "µM"}]}, {"smiles": "N#CN=C1N(Cc2ccc3ccccc3c2)[C@H](Cc2ccccc2)[C@H](O)[C@@H](O)[C@@H](Cc2ccccc2)N1Cc1ccc2ccccc2c1", "values": [{"measurement": "IC90", "setting": "[1]", "value": "> 79", "unit": "µM"}, {"measurement": "Ki", "setting": "[2]", "value": 0.022, "unit": "µM"}]}, {"smiles": "N#CN=C1N(CC2CCC2)[C@H](Cc2ccccc2)[C@H](O)[C@@H](O)[C@@H](Cc2ccccc2)N1CC1CCC1", "values": [{"measurement": "IC90", "setting": "[1]", "value": 0.84, "unit": "µM"}, {"measurement": "Ki", "setting": "[2]", "value": 0.002, "unit": "µM"}]}, {"smiles": "C=CCN1C(=NC#N)N(CC=C)[C@H](Cc2ccccc2)[C@H](O)[C@@H](O)[C@H]1Cc1ccccc1", "values": [{"measurement": "IC90", "setting": "[1]", "value": 51, "unit": "µM"}, {"measurement": "Ki", "setting": "[2]", "value": 0.037, "unit": "µM"}]}, {"smiles": "N#CN=C1N(Cc2cccc(C#N)c2)[C@H](Cc2ccccc2)[C@H](O)[C@@H](O)[C@@H](Cc2ccccc2)N1Cc1cccc(C#N)c1", "values": [{"measurement": "IC90", "setting": "[1]", "value": 3.1, "unit": "µM"}, {"measurement": "Ki", "setting": "[2]", "value": 0.027, "unit": "µM"}]}, {"smiles": "N#CN=C1N(Cc2ccc(O)cc2)[C@H](Cc2ccccc2)[C@H](O)[C@@H](O)[C@@H](Cc2ccccc2)N1Cc1ccc(O)cc1", "values": [{"measurement": "IC90", "setting": "[1]", "value": 0.25, "unit": "µM"}, {"measurement": "Ki", "setting": "[2]", "value": 0.0026, "unit": "µM"}]}, {"smiles": "N#CN=C1N(Cc2ccc(OCc3ccccc3)cc2)[C@H](Cc2ccccc2)[C@H](O)[C@@H](O)[C@@H](Cc2ccccc2)N1Cc1ccc(OCc2ccccc2)cc1", "values": [{"measurement": "IC90", "setting": "[1]", "value": 67.3, "unit": "µM"}, {"measurement": "Ki", "setting": "[2]", "value": 0.9, "unit": "µM"}]}, {"smiles": "N#CN=C1N(Cc2ccc(N)cc2)[C@H](Cc2ccccc2)[C@H](O)[C@@H](O)[C@@H](Cc2ccccc2)N1Cc1ccc(N)cc1", "values": [{"measurement": "IC90", "setting": "[1]", "value": 2.3, "unit": "µM"}, {"measurement": "Ki", "setting": "[2]", "value": 0.025, "unit": "µM"}]}]}
